An excerpt weighted towards active compounds, which were near 3.1% of everything screened.
Calb FLC: C. albicans growth modulation with fluconazole; C. albicans CaCi-2 (fluconazole-resistant clinical isolate) + fluconazole, Alamar Blue growth, 48 h; growth inhibition, % (concentration not given with the values); 300,000 tested, 0.57% active; AID 1979;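 active = growth inhibition above about 58% in most replicates, limit read from the data, passing the limit was not always enough; inconclusive = exactly half the replicates above a set limit; inactive = most replicates below a set limit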;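 note: all wells also contain fluconazole at 8 µg/ml as a sub-toxic cotreatment; 0% = median of DMSO wells and 100% = median of geldanamycin control wells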
Bfl-1 A1 inh: inhibitors of the anti-apoptotic protein A1, read as caspase activation | MEF A1-2A-BIM cells, Caspase-Glo 3/7 luminescence, 3 h; percent of clofoctol response, vehicle zero | caspase activation, % (test concentration not listed) | 330,000 tested, 0.066% active;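 active = over half of replicate activation scores above 10%, or exactly half above 10 with the replicate mean above 10; inconclusive = replicate mean below 10 yet half the replicates above 10; inactive = over half of replicates below 10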
H9c2 TAG inh: inhibitors of triacylglycerol accumulation. H9c2 cells, Nile Red lipid (TAG) fluorescence; cells loaded with 200 µM oleic acid. 230,000 tested, 0.66% active. inhibition, % at 12.5 µM;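 active = pattern-corrected inhibition of lipid staining of at least 50% with the nuclear-stain viability signal not falling by more than 50%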;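 note: 0% = DMSO wells and 100% = triacsin C control wells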
CSC inhib: blocks cancer stem cells | cancer stem cell-like cells viability, luminescence | inhibition, % at 7.5 µM | 300,000 tested, 1.1% active; in the data active = inhibition above about 75%; inconclusive = no clear call, values can overlap the other calls; tested in HMLE shEcad cells
T cruzi repl: T. cruzi replication inhibition; T. cruzi beta-gal in NIH3T3, luminescence, 90 h; inhibition, % (concentration not given with the values); 300,000 tested, 1.4% active;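 active = mean inhibition across valid replicates above about 55%, limit read from the data; inconclusive = mean below that limit but half or more replicates reach it; inactive = mean below it, under half of replicates reach it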;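 note: signal also drops with host cell toxicity which is not excluded here; 0% = plate median of DMSO wells and 100% = zero luminescence signal; higher percent means less beta-gal luminescence so fewer parasites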
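Assay system: NIH/3T3 host cells with β-galactosidase reporter T. cruzi; input: 5,000 host fibroblasts per well; compound: single 50 nL compound addition per well in DMSO; timing: ≥90 h infection period, 3 h prior cell attachment; measured by: GalScreen β-gal luminescence, detergent lysis, 60 min; evaluation: percent inhibition of parasite-derived β-gal signal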
Beta apoptosis: beta cell apoptosis inhibition. AID 435005. 300,000 tested, 0.8% active. protection from apoptosis, % (no concentration beside the values). INS-1E cytokine-induced death, ATP luminescence, 48 h; percent of positive-control rescue, neutral wells zero;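 active = Every replicate reaches about 75%, or at least half do and their mean reaches it too, limit read from the data; inconclusive = At least half of replicates reach the limit but their mean does not; inactive = Under half of replicates reach the limit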;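 note: 0% = cytokine-treated negative control wells and 100% = positive control rescue; higher means more ATP so stronger rescue from cytokine killing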
* = called active by the depositor; u = inconclusive; x = no result given.

SMILES	Calb FLC	Bfl-1 A1 inh	H9c2 TAG inh	CSC inhib	T cruzi repl	Beta apoptosis
CCOc1ncccc1C(=O)Nc1cc(S(=O)(=O)N2CCCCC2)ccc1C	x	0	0	x	x	2
O=C1CC(c2ccc(O)cc2)Oc2cc(O)cc(O)c21 (stereo unspecified)	6	-2	5	-3	-13	1
CN(C)c1ccc(-c2n(C)c3ccccc3[n+]2C)cc1	102*	-1	x	x	73*	x
Oc1ccc(/C=N/N(c2ccccc2)c2ccccc2)cc1O	37	1	17	43	-5	6
CC(C)Oc1ccc(C(CCN)C2CCCCC2)cc1 (stereo unspecified)	3	0	x	31	33	91*
COc1cc(NS(=O)(=O)c2ccc(N/C=C(\C#N)c3nc4cc(Cl)ccc4o3)cc2)nc(OC)n1	9	-1	0	95*	6	22
COc1c(Cl)cc(C(=O)NN)cc1Cl	15	-1	-8	11	16	9
O=C(OCn1ncc(Cl)c(Cl)c1=O)c1ccccc1Cl	108*	0	x	-50	58*	101*
CC(C)C1Cc2c(sc3[nH]c(=S)n(Cc4ccccc4)c(=O)c23)CO1 (stereo unspecified)	5	1	-2	139*	2	16
CC(C)CCOc1cccc(OCC(=O)Nc2ccncc2)c1	108*	0	x	20	-11	4
O=C(/C=C/c1cccc(F)c1)NC1CCN(Cc2ccccc2)CC1	-6	0	x	-11	55*	3
Cc1cc(CN2CCN(CCC#N)CC2)c(O)c(C2(C)CCCCC2)c1	x	1	-6	-21	55*	7
C#CCOCCOCCOCCNc1nc(N2CCN(C(=O)CCCCCCCCCCNC(=O)[C@H](CCCCN)n3cc(C[C@@H](C)CC)nn3)CC2)nc(N2CCN(C(=O)CCCCCCCCCCNC(=O)[C@H](CCCN=C(N)N)n3cc(C[C@@H](C)CC)nn3)CC2)n1	x	-1	1	102*	x	99*
COC(CNC(=O)c1ccc2c3c(onc13)-c1ccccc1C2=O)OC	-3	-1	8	84*	0	58
Cc1ccc(Sc2cc(C(=O)NCCCN(C)C)c3ccccc3n2)cc1	-16	1	x	3	56*	-2
COc1ccc(C(=O)NN/C(C)=C/C(=O)C(F)(F)C(F)(F)C(F)(F)F)cc1	94*	-1	3	123*	2	79*
C/C(=N\NC(=O)C(C)Oc1ccc([N+](=O)[O-])cc1)c1ccccn1 (stereo unspecified)	2	-2	x	53	u	90*
CCOCCCNC(=O)c1ccc(N(C)S(=O)(=O)c2ccc(OC)cc2)cc1	106*	-1	x	-6	-8	1
COC(=O)c1cc(=O)n(Cc2cccs2)c(=Nc2ccc(F)cc2)s1	-4	0	12	121*	49	4
COc1ccc(C(=O)NC(=S)NNC(=O)c2ccc3ccccc3n2)cc1	108*	0	7	1	51	-18
O=C(Nc1nc(-c2ccccn2)cs1)Nc1ccc(F)cc1F	3	-1	x	-14	55*	77*
O=C(COC(=O)Cc1ccc(S(=O)(=O)N2CCOCC2)s1)Nc1ccc([N+](=O)[O-])cc1	x	1	-4	-9	x	-8
Nc1ccc2c(c1)C(=O)C(=O)c1ccccc1-2	-3	0	113	-5	38	107*
Cn1cnc2ncnc(Oc3ccc(Br)cc3)c21	x	x	1	x	x	x
COc1ccc(CN2CCN(Cc3nc4ccccc4s3)CC2CCO)c(C)c1C (stereo unspecified)	-5	0	-12	38	61*	7
SMILES	Calb FLC	Bfl-1 A1 inh	H9c2 TAG inh	CSC inhib	T cruzi repl	Beta apoptosis
O=c1c2ccccc2nc(COc2ccccc2)n1/N=C/c1ccc(O)cc1O	57	-1	36	67	57*	87*
Cn1c(N/N=C/c2c[nH]c3ccccc23)nc2ccccc21	84*	2	19	-16	8	29
O=C(Nc1cccc(F)c1)C1CCCN(S(=O)(=O)c2cccc3cccnc23)C1 (stereo unspecified)	-3	0	x	4	-3	-1
C#CCOCCOCCOCCNc1nc(N2CCN(C(=O)CCCCCCCCCCNC(=O)[C@H](CCCCN)n3cc(C)nn3)CC2)nc(N2CCN(C(=O)CCCCCCCCCCNC(=O)[C@@H]([C@H](C)O)n3cc(C)nn3)CC2)n1	x	3	-11	-7	x	10
NC(=O)c1nsc(C(=O)N(c2ccccc2)C(C(=O)NC2CCCCC2)c2ccc(O)cc2)c1N (stereo unspecified)	-8	1	x	-4	-6	14
CCCn1c(N)c(N(CCOC)C(=O)COC(=O)CSc2cc(C)c3ccccc3n2)c(=O)[nH]c1=O	1	0	5	-8	-3	-5
